Data taken from PubChem BioAssay.
The source made the active and inactive calls.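 The calls were made as follows, unless noted: active = membrane potential signal rise above negative control mean plus 3 SD in both duplicates, also active in the earlier TRPC4 screen; inactive = the rest.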

Biological target: Short transient receptor potential channel 6 (Mus musculus) (UniProt Q61143)
Assay: TRPC6 blockade by TRPC4 inhibitor hits – cell-based, HEK293, membrane potential dye, duplicate, selectivity assay for TRPC4 inhibitor project, confirmation (AID 434948;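 active = active in primary screen and both duplicates, each dropping signal beyond three positive-control SD with fluorescence still positive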)
Conditions: HEK293 TRPC6, membrane potential dye fluorescence, at 10 µM, stimulated with maximal-effect acetylcholine; hits give high values
Method in brief: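 Test system: TRPC6-expressing HEK293 cells / Probe or stimulus: acetylcholine at maximal (ECmax) concentration, added after compound / Schedule: dye 45 min RT, compound 110 s, agonist read 110 s / Technique: membrane potential dye fluorescence, kinetic read / Read-out basis: control-normalized integrated fluorescence ratio / Repeats: two replicates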

Sequence of Short transient receptor potential channel 6 (Mus musculus) (Q61143 whole entry, looked up): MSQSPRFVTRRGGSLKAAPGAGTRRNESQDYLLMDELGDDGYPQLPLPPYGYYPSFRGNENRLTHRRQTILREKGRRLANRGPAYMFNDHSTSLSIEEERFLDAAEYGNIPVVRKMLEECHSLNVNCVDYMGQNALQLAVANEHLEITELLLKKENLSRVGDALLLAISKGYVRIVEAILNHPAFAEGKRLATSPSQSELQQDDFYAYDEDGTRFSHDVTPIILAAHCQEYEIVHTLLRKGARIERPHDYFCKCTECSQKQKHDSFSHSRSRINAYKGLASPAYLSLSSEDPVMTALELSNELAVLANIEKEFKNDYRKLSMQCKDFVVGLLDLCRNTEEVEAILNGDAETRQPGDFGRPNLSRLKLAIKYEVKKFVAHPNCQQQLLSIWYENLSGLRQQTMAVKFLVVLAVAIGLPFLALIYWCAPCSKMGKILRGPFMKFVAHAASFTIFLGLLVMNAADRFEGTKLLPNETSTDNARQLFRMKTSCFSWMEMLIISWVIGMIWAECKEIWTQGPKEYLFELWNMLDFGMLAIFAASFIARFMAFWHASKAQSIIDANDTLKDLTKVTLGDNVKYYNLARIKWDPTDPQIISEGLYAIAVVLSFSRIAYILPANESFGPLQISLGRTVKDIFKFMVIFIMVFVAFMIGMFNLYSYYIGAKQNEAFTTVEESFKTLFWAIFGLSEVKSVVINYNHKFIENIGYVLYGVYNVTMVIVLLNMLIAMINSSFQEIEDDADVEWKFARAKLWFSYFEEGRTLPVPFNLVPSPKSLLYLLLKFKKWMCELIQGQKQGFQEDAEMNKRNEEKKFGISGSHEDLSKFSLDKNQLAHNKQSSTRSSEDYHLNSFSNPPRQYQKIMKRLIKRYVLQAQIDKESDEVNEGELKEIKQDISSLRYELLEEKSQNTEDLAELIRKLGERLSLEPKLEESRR

Compound | outcome
Cc1onc(-c2c(F)cccc2Cl)c1C(=O)N1CCN(c2ncc(Br)cn2)CC1 | inactive
CCOC(=O)C1=NN(C(=O)c2ccc(C)cc2)C(O)(c2ccc(Cl)cc2)C1 (centres undefined) | inactive
COc1ccc(/C=C/CN2CCCC(C(=O)c3ccc(OC)c(F)c3)C2)cc1 (centres undefined) | inactive
NCCSc1c(-c2ccc(Cl)cc2)[nH]c2ccccc12 | inactive
COc1ccc(C(CNC(=O)c2cccc(NS(=O)(=O)c3ccc(C)c(F)c3)c2)N(C)C)cc1 (centres undefined) | inactive
CCCOc1ccc(C(=O)NNC(=S)NC(=O)c2cccs2)cc1 | inactive
CCOC(=O)C1CCCN(C(c2ccccn2)c2c(C)[nH]c3ccccc23)C1 (centres undefined) | inactive
Cc1ccc(NS(=O)(=O)c2ccc(C(=O)N3CC(C)CC(C)C3)cc2)cc1 (centres undefined) | inactive
COC(=O)C1=NN(C(=O)c2cccc(Br)c2)C(O)(c2ccc(Cl)cc2)C1 (centres undefined) | inactive
Cc1cc(C)c(CN2CCN(Cc3ccc(C)o3)C(CCO)C2)c(-n2cccn2)c1 (centres undefined) | inactive
CCOc1ccc2ncc(C(=O)c3ccc(OC)cc3)c(N3CCN(CC)CC3)c2c1 | inactive
CC(C)(C)c1cc(CCC(=O)NNC(=S)NC(=O)c2ccccc2)cc(C(C)(C)C)c1O | inactive
COc1ccccc1C(=O)NNC(=S)NC(=O)c1sc2ccccc2c1Cl | inactive
O=C1CC(O)(C(F)(F)F)Oc2c1ccc1ccccc21 (centres undefined) | inactive
CCCc1ccc(OCC(=O)NNC(=S)NC(=O)c2ccco2)cc1 | inactive
Cc1ccccc1OCC(=O)NNC(=S)NC(=O)c1ccco1 | inactive
CCCOc1ccc(C(=O)NC(=S)NNC(=O)c2c(-c3ccccc3)noc2C)cc1 | inactive
Cc1cc(OCCCn2ccnc2)cc(C)c1Cl | inactive
CCN1CCN(c2c(S(=O)(=O)c3ccc(C)c(C)c3)cnc3ccc(F)cc23)CC1 | inactive
Cc1cccc(C(=O)NC(=S)NNC(=O)c2cccs2)c1 | inactive
Cc1ccc(C)c(-n2cc(CNCCc3cnccn3)c(-c3ccccc3)n2)c1 | inactive
Cc1ccc2c(C)c(C(=O)N(Cc3cccs3)C3CCS(=O)(=O)C3)oc2c1 (centres undefined) | inactive
CC(C)(C)c1ccc(C(=O)NC(=S)NNC(=O)c2cccs2)cc1 | inactive
CCCCN(CC)CCCNC(=O)Cn1nc(Cc2ccncc2)c2ccccc2c1=O | inactive

Biological target: Short transient receptor potential channel 6 (Mus musculus) (UniProt Q61143)
Assay: TRPC6 opening by TRPC4 activator hits – cell-based, HEK293, membrane potential dye, duplicate, selectivity assay for TRPC4 activator project, confirmation (AID 434950);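 as to activation: 0% = buffer only wells and 100% = acetylcholine maximal-effect wells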
Conditions: HEK293 TRPC6, membrane potential fluorescence, at 10 µM; activation: hits give high values; outcome: activation

Compound | outcome | activation
CC1CCCCN1S(=O)(=O)c1ccc(C(=O)N(CCCN(C)C)c2nc3ccc(Br)cc3s2)cc1 (centres undefined) | inactive | 
CC(C)(C)C(=O)NC(=S)NNC(=O)c1ccc(-c2ccccc2)cc1 |  | 35.5% (active)
CCCOc1ccc(C(=O)NNC(=S)NC(=O)c2ccccc2)cc1 | inactive | 
OCCN1CCN(Cc2cc(Br)cc(Br)c2O)CC1 |  | 32% (active)
c1ccc(Nc2nc(Nc3ccccc3)nc(N3CCNCC3)n2)cc1 |  | 35.5% (active)
O=c1c2cc(Br)ccc2nc(-c2cccc(C(F)(F)F)c2)n1O | inactive | 
COc1cc(OC)cc(C(=O)NC(=S)NNC(=O)[C@H]2C[C@@H]2c2ccccc2)c1 | inactive | 
c1ccc2c(c1)CCN(c1ncnc3c1[nH]c1ccccc13)C2 | inactive | 
O=C(CCc1ccccc1)NNC(=S)NC(=O)c1ccc(Cl)cc1 |  | 30% (active)
Cc1cccc(C(=O)NNC(=S)NC(=O)c2cccs2)c1 | inactive | 
CN(C)CCCN(C(=O)c1ccc(S(=O)(=O)N2CCCCCC2)cc1)c1nc2ccc(F)cc2s1 | inactive | 
CC[C@@H](C(=O)[C@@H](C)[C@@H](O)[C@H](C)CCc1ccc(C)c(O)c1C(=O)O)[C@H]1O[C@](CC)([C@H]2CC[C@](O)(CC)[C@H](C)O2)C[C@@H]1C |  | 58.5% (active)
Cc1occc1C(=O)NNC(=S)NC(=O)COc1ccc(Cl)cc1Cl | inactive | 
COc1cc(OC)cc(C(=O)N[C@H](C(=O)OCC(=O)NC(C)c2ccccc2)C(C)C)c1 (some centres undefined) |  | 36% (active)
O=C(NC(=S)NNC(=O)[C@H]1C[C@@H]1c1ccccc1)c1cccc(F)c1 | inactive | 
CCOc1ccccc1OCC(=O)Nc1cc(S(=O)(=O)N2CCCCC2)ccc1N1CCN(CC)CC1 | inactive | 
Cc1onc(-c2c(F)cccc2Cl)c1C(=O)N1CCN(c2ncc(Br)cn2)CC1 |  | 42.5% (active)
CCOC(=O)C1=NN(C(=O)c2ccc(C)cc2)C(O)(c2ccc(Cl)cc2)C1 (centres undefined) |  | 217% (active)
COc1ccc(/C=C/CN2CCCC(C(=O)c3ccc(OC)c(F)c3)C2)cc1 (centres undefined) |  | 33% (active)
NCCSc1c(-c2ccc(Cl)cc2)[nH]c2ccccc12 | inactive | 

Compound | outcome | activation
COc1ccc(C(CNC(=O)c2cccc(NS(=O)(=O)c3ccc(C)c(F)c3)c2)N(C)C)cc1 (centres undefined) |  | 28.5% (active)
CCCOc1ccc(C(=O)NNC(=S)NC(=O)c2cccs2)cc1 | inactive | 
CCOC(=O)C1CCCN(C(c2ccccn2)c2c(C)[nH]c3ccccc23)C1 (centres undefined) |  | 31% (active)
Cc1ccc(NS(=O)(=O)c2ccc(C(=O)N3CC(C)CC(C)C3)cc2)cc1 (centres undefined) |  | 65.5% (active)
COC(=O)C1=NN(C(=O)c2cccc(Br)c2)C(O)(c2ccc(Cl)cc2)C1 (centres undefined) | inactive | 
Cc1cc(C)c(CN2CCN(Cc3ccc(C)o3)C(CCO)C2)c(-n2cccn2)c1 (centres undefined) |  | 73% (active)
CCOc1ccc2ncc(C(=O)c3ccc(OC)cc3)c(N3CCN(CC)CC3)c2c1 | inactive | 
CC(C)(C)c1cc(CCC(=O)NNC(=S)NC(=O)c2ccccc2)cc(C(C)(C)C)c1O | inactive | 
COc1ccccc1C(=O)NNC(=S)NC(=O)c1sc2ccccc2c1Cl |  | 30.5% (active)
O=C1CC(O)(C(F)(F)F)Oc2c1ccc1ccccc21 (centres undefined) | inactive | 
CCCc1ccc(OCC(=O)NNC(=S)NC(=O)c2ccco2)cc1 | inactive | 
Cc1ccccc1OCC(=O)NNC(=S)NC(=O)c1ccco1 |  | 31.5% (active)
CCCOc1ccc(C(=O)NC(=S)NNC(=O)c2c(-c3ccccc3)noc2C)cc1 | inactive | 
Cc1cc(OCCCn2ccnc2)cc(C)c1Cl |  | 47.5% (active)
CCN1CCN(c2c(S(=O)(=O)c3ccc(C)c(C)c3)cnc3ccc(F)cc23)CC1 |  | 50% (active)
Cc1cccc(C(=O)NC(=S)NNC(=O)c2cccs2)c1 |  | 34.5% (active)
Cc1ccc(C)c(-n2cc(CNCCc3cnccn3)c(-c3ccccc3)n2)c1 |  | 40% (active)
Cc1ccc2c(C)c(C(=O)N(Cc3cccs3)C3CCS(=O)(=O)C3)oc2c1 (centres undefined) |  | 34.5% (active)
CC(C)(C)c1ccc(C(=O)NC(=S)NNC(=O)c2cccs2)cc1 | inactive | 
CCCCN(CC)CCCNC(=O)Cn1nc(Cc2ccncc2)c2ccccc2c1=O |  | 31.5% (active)
